Results taken from ChEMBL document CHEMBL1149884, “Investigating biological activity spectrum for novel quinoline analogues 2: hydroxyquinolinecarboxamides with photosynthesis-inhibiting activity” (Bioorg Med Chem, 2008).
The source made the active and inactive calls. The rule behind the calls is not given here.

Key:
Spinacia oleracea = experiment: Herbicidal activity in Spinacia oleracea assessed as inhibition of photosynthetic electron transport by decrease in oxygen evolution; type: functional
In short: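 Spinach chloroplast PET measured as oxygen evolution in phosphate buffer (0.02 mol/L, pH 7.2) with sucrose 0.4 mol/L, MgCl₂ 0.005 mol/L, NaCl 0.015 mol/L. Chl 30 mg/L, halogen lamp irradiation (~100 W/m², 10 cm, water filter), 22 °C. IC50 = molar concentration giving 50% decrease in oxygen evolution vs untreated control.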

Chlorella vulgaris = experiment: Herbicidal activity against Chlorella vulgaris Beij assessed as decrease in chlorophyll content after 7 days; type: functional, organism-based; conditions: for IC50: 168 h
In short: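 C. vulgaris grown statically at room temperature (16 h light/8 h dark, 80 µmol/m² s PAR, pH 7.2), starting Chl 0.01 mg/L. Exposed 7 days to 100, 75, 50, 25, 8.3, 4.2, 0.83 µmol/L (DMSO ≤0.25%, matched DMSO controls). Chl read spectrophotometrically after methanol extraction. IC50 = 50% Chl decrease vs control, else mean % of control over 100–0.83 µmol/L ± SD.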

[1] = Lipophilicity, log K of the compound; type: physicochemical
In short: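 Isocratic RP-HPLC on end-capped C18 column, methanol as organic modifier. Retention times taken in minutes. Capacity factor K derived from them, and log K used as a lipophilicity index.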

log K [1] | log K ([1]; octanol/water) | Structure (SMILES) | IC50 (Spinacia oleracea) | IC50 (Chlorella vulgaris) | Activity (Spinacia oleracea) | Activity (Chlorella vulgaris)
– | – | CN(C)C(=O)Nc1ccc(Cl)c(Cl)c1 [DCMU] | 1.9 µM | – | – | –
0.2843 | – | COc1ccc(CNC(=O)c2ccc3ccc(C)nc3c2O)cc1 | – | 4.8 µM | inactive | –
0.4173 | – | Cc1ccc2c(O)c(C(=O)NCCCCc3ccccc3)ccc2n1 | 7.2 µM | 10.9 µM | – | –
0.372 | – | Cc1ccc2ccc(C(=O)NC(C)c3ccc(F)cc3)c(O)c2n1 (stereo unspecified) | – | 83.3 µM | inactive | –
0.2629 | – | Cc1ccc2ccc(C(=O)NCCO)c(O)c2n1 | – | – | inactive | inactive
0.4072 | – | Cc1ccc2c(O)c(C(=O)Nc3ccc4c(O)c(C(=O)O)cc([N+](=O)[O-])c4n3)ccc2n1 | 114 µM | – | – | –
0.3663 | – | Cc1ccc2c(O)c(C(=O)NC(C)c3ccc(F)cc3)ccc2n1 (stereo unspecified) | 426 µM | – | – | –
– | 0.6361 | Cc1ccc2ccc(C(=O)NNC(=O)c3ccccc3O)c(O)c2n1 | – | – | inactive | inactive
0.3342 | – | Cc1ccc2ccc(C(=O)NCCc3ccc(F)cc3)c(O)c2n1 | – | 15.9 µM | inactive | –
0.4136 | – | Cc1ccc2c([N+](=O)[O-])cc(C(=O)NCc3ccc(F)cc3)c(O)c2n1 | 95 µM | – | – | inactive
0.2404 | – | Cc1ccc2ccc(C(=O)NCCc3ccccc3)c(O)c2n1 | – | – | inactive | –
0.4304 | – | Cc1ccc(CNC(=O)c2cc([N+](=O)[O-])c3ccc(C)nc3c2O)cc1 | 107 µM | – | – | inactive
0.4021 | – | Cc1ccc2c([N+](=O)[O-])cc(C(=O)NCc3ccccc3)c(O)c2n1 | 32 µM | – | – | inactive
0.1168 | – | Cc1ccc2ccc(C(=O)NCCCNC(=O)c3ccc4ccc(C)nc4c3O)c(O)c2n1 | – | 149 µM | inactive | –
0.4087 | – | COc1ccc(CNC(=O)c2cc([N+](=O)[O-])c3ccc(C)nc3c2O)cc1 | 137 µM | – | – | inactive
0.612 | – | Cc1ccc2c(O)c(C(=O)NC(=O)NC(=O)c3ccc4nc(C)ccc4c3O)ccc2n1 | 833 µM | 5.5 µM | – | –
0.3389 | – | Cc1ccc2ccc(C(=O)NCc3ccc(F)cc3)c(O)c2n1 | – | 158 µM | inactive | –
0.5075 | – | Cc1ccc2ccc(C(=O)NCCCCc3ccccc3)c(O)c2n1 | – | 8.5 µM | inactive | –
0.3793 | – | Cc1ccc(CNC(=O)c2ccc3ccc(C)nc3c2O)cc1 | – | 7.2 µM | inactive | –
0.38 | – | Cc1ccc(CNC(=O)c2ccc3nc(C)ccc3c2O)cc1 | 468 µM | – | – | –
0.3812 | – | Cc1ccc2c(O)c(C(=O)Nc3ccc(Cl)cc3)ccc2n1 | 265 µM | 23.8 µM | – | –
0.1203 | – | Cc1ccc2c(O)c(C(=O)NCCCNC(=O)c3ccc4nc(C)ccc4c3O)ccc2n1 | 819 µM | 19.5 µM | – | –
0.3775 | – | Cc1ccc2c(O)c(C(=O)NCCc3ccc(O)cc3)ccc2n1 | 16 µM | – | – | –
0.2812 | – | Cc1ccc2ccc(C(=O)NCc3ccccc3)c(O)c2n1 | – | 17.2 µM | inactive | –
0.4283 | – | Cc1ccc2c([N+](=O)[O-])cc(C(=O)NC(C)c3ccc(F)cc3)c(O)c2n1 (stereo unspecified) | 8.7 µM | 43.6 µM | – | –
0.1109 | – | Cc1ccc2ccc(C(=O)NCCNC(=O)c3ccc4ccc(C)nc4c3O)c(O)c2n1 | – | 93.7 µM | inactive | –
